Laboratory results taken from ChEMBL document CHEMBL1275400, “Design, synthesis, and DNA-binding of N-alkyl(anilino)quinazoline derivatives” (J Med Chem, 2010).
The source made the active and inactive calls. The rule behind the calls is not given here.

Columns and labels:
[1] = tested on: Nucleic Acid; assay: Binding affinity to poly(dA-dT)2 in BPE buffer assessed as change in melting temperature at drug/DNA base pair ratio 1; type: nucleic-acid assay
How it was run: (§1)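 Melting curves are read at 260 nm in BPE buffer, pH 7.1 (6 mM Na2HPO4, 2 mM NaH2PO4, 1 mM EDTA), in Peltier-heated 10 mm quartz cuvettes. Temperature rises from 20 to 100 °C at 1 °C/min and is monitored with a platinum probe. Tm is taken as the midpoint of the hyperchromic transition.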

[2] = tested on: Calf thymus DNA; assay: Binding affinity to calf thymus DNA in BPE buffer assessed as change in melting temperature at drug/DNA base pair ratio 1; type: nucleic-acid assay; details: Bos taurus; how it was run: as §1
[3] = tested on: Calf thymus DNA; assay: Binding affinity to calf thymus DNA by fluorescence titration assay; type: nucleic-acid assay, Bos taurus
How it was run: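 Intrinsic drug fluorescence is measured at room temperature with excitation at 360 nm and emission scanned over 380–520 nm. Drug is held at 10 μM with DNA at 0.01–1 mM, each sample prepared separately. The apparent KD is obtained by nonlinear least-squares fitting to KD = [ligand][DNA]/[ligand-DNA].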

[4] = tested on: MCF7; assay: Antiproliferative activity against human MCF7 cells after 72 hrs by MTS assay; type: functional, cell-based; details: MCF7, 72 h
[5] = tested on: Calf thymus DNA; assay: Binding affinity to calf thymus DNA in BPE buffer at drug/DNA base pair ratio up to 10 by UV spectroscopic analysis; type: nucleic-acid assay; details: Bos taurus
How it was run: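 Absorption spectra are recorded in BPE buffer, pH 7.1, at a constant drug concentration of 20 μM. Aliquots of concentrated calf thymus DNA are added to cover a range of DNA-phosphate/drug ratios.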

[6] = target: T1, DNA topoisomerase 1 (Homo sapiens) (UniProt P11387); assay: Inhibition of human recombinant topoisomerase 1-mediated supercoiled pUC19 DNA relaxation up to 100 uM […] by agarose gel electrophoresis analysis; details: in the assay text read “45 mins” for “2 hrs”
T1 sequence (whole entry): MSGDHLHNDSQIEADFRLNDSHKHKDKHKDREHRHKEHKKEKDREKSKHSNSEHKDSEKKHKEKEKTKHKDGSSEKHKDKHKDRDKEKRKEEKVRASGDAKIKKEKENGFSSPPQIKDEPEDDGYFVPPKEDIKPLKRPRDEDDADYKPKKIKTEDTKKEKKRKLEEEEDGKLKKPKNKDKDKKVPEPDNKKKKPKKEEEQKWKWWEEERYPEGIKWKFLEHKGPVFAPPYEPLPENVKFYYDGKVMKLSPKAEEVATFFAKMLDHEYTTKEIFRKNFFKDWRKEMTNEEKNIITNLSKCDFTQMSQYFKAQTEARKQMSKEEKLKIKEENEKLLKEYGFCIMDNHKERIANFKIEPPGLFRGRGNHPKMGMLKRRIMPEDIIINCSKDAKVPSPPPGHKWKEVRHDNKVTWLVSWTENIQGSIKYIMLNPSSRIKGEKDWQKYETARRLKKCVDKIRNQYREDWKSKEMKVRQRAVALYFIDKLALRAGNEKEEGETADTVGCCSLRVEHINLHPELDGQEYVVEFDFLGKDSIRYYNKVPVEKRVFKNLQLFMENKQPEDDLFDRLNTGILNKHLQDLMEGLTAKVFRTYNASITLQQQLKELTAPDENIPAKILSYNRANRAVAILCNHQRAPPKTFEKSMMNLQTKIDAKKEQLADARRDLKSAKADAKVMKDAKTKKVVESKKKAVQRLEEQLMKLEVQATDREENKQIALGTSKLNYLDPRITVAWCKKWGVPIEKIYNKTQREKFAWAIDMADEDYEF
How it was run: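 Supercoiled pUC19 (130 ng) is incubated with 4 units of recombinant human topoisomerase I for 45 min at 37 °C. The relaxation buffer is 50 mM Tris pH 7.8, 50 mM KCl, 10 mM MgCl2, 1 mM DTT and 1 mM EDTA, with graded drug. Reactions are stopped with 0.25% SDS and 250 μg/mL proteinase K. Samples are run on 1% agarose for 2 h at 120 V and stained with ethidium bromide.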

[7] = tested on: PC-3; assay: Antiproliferative activity against human PC3 cells after 72 hrs by MTS assay; type: functional, cell-based; details: PC-3, 72 h
[8] = tested on: Nucleic Acid; assay: Binding affinity to DNA assessed as inhibition of cleavage of DNA substrate up to 100 uM by Dnase1 footprinting assay; type: nucleic-acid assay
How it was run: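 DNase I is then added to a final concentration of about 0.01 unit/mL. Digestion runs 3 min and is stopped by freeze-drying. Protected sites are localized on the gel.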

[9] = tested on: Calf thymus DNA; assay: Binding affinity to calf thymus DNA at drug/DNA base pair ratio up to 4 by circular dichroism analysis; type: nucleic-acid assay; details: Bos taurus
How it was run: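 CD spectra are recorded in 1 mM sodium cacodylate buffer, pH 7.0, in 10 mm quartz cuvettes, averaging four scans. A 50 μM drug solution is diluted stepwise with 5 mM DNA. Alternatively, the drug–DNA complex at high P/D is diluted with pure ligand solution to reach the desired drug/DNA ratio.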

[10] = tested on: Nucleic Acid; assay: Binding affinity to DNA assessed as inhibition of cleavage of DNA substrate by densitometric analysis; type: nucleic-acid assay
[11] = tested on: HT-29; assay: Antiproliferative activity against human HT-29 cells after 72 hrs by MTS assay; type: functional, cell-based; details: HT-29, 72 h

ΔTm [1] [°C] | ΔTm [2] [°C] | SMILES | further results
4.6 | 2.8 | CN(c1ccc(F)c(Cl)c1)c1ncnc2cc3c(cc12)OCO3 | –
10.5 | 7.7 | COc1cc2ncnc(N(C)c3cccc(NC(=O)Nc4ccc(F)c(Cl)c4)c3)c2cc1OC | –
9.8 | 7.3 | COc1cc2ncnc(N(C)c3cccc(F)c3)c2cc1OC | –
9.1 | 6.5 | COc1cc2ncnc(N(C)c3ccc(C(F)(F)F)cc3)c2cc1OC | –
0.5 | 1.2 | COc1cc2ncnc(Oc3ccc(F)c(Cl)c3)c2cc1OC | –
13.4 | 8.8 | CCN(c1ccc(C)c(Br)c1)c1ncnc2cc(OC)c(OC)cc12 | –
10.8 | 6 | COc1cc2ncnc(N(C)c3ccc(Br)cc3)c2cc1OC | –
7.9 | 5.2 | CCNC(=O)Nc1cccc(N(C)c2ncnc3cc(OC)c(OC)cc23)c1 | –
0.4 | 0.2 | COc1cc2ncnc(Nc3ccc(F)c(Cl)c3)c2cc1OC | –
3.3 | 1.4 | COc1cc2ncnc(N(C)c3ccc(Br)cc3F)c2cc1OC | –
12.6 | 7 | CCCN(c1ccc(C)c(Br)c1)c1ncnc2cc(OC)c(OC)cc12 | –
12.2 | 8.1 | COc1cc2ncnc(N(C)c3cccc(Br)c3)c2cc1OC | inhibition [6]: inactive
9.5 | 5.8 | COc1cc2ncnc(N(C)c3cccc(C(F)(F)F)c3)c2cc1OC | –
15 | 8.4 | COc1cc2ncnc(N(C)c3ccc(C)c(Br)c3)c2cc1OC | Kd [3]: 326 µM; IC50 [4]: 9.9 µM; Activity [5]: Active; inhibition [6]: inactive; IC50 [7]: 9.5 µM; Activity [8]: Active; Activity [9]: Active; Activity [10]: Active; IC50 [11]: 6.3 µM
13.7 | 8.9 | COc1cc2ncnc(N(C)c3ccc(C)c(Cl)c3)c2cc1OC | –
10.5 | 6.1 | COc1cc2ncnc(N(C)c3ccc(F)c(Cl)c3)c2cc1OC | –
12.4 | 7.7 | COc1cc2ncnc(N(C)c3cccc(Cl)c3)c2cc1OC | –
3.3 | 1.6 | COc1cc2ncnc(N(C)c3cc(Br)ccc3Br)c2cc1OC | –
12.4 | 5.8 | COc1cc2ncnc(N(c3ccc(C)c(Br)c3)C(C)C)c2cc1OC | –
9.7 | 7.1 | COc1cc2ncnc(N(C)c3cccc(C)c3)c2cc1OC | –
0.5 | 0.8 | COc1cc2ncnc(Oc3ccc(Br)cc3F)c2cc1OC | –
11.3 | 7.3 | COc1cc2ncnc(N(C)c3ccc(C)c(F)c3)c2cc1OC | –
11 | 7.8 | COc1cc2ncnc(N(C)c3ccc(C)c(C(F)(F)F)c3)c2cc1OC | –

More lines, now with the values behind:

SMILES | ΔTm [1] [°C] | ΔTm [2] [°C] | further results
COc1ccc(NC(=O)Nc2ccc(Oc3ncnc4cc(OC)c(OC)cc34)cc2)cc1 | 0.5 | 0.3 | –
CCCCNC(=O)Nc1ccc(N(C)c2ncnc3cc(OC)c(OC)cc23)cc1 | 0.4 | 0.3 | –
CN(c1ccc(Br)cc1F)c1ncnc2cc3c(cc12)OCO3 | 4.2 | 3.6 | –
COc1cc2ncnc(Nc3cccc(Cl)c3)c2cc1OC | 0.3 | 1.8 | –
CCN(CC)CCN(c1ccc(C)c(Br)c1)c1ncnc2cc(OC)c(OC)cc12 | 24.1 | 14 | Kd [3]: 40.2 µM; IC50 [4]: 6.8 µM; Activity [5]: Active; inhibition [6]: inactive; IC50 [7]: > 10 µM; Activity [8]: Active; Activity [9]: Active; Activity [10]: Active; IC50 [11]: 5.6 µM
COc1cc2ncnc(N(CCN3CCCCC3)c3ccc(C)c(Br)c3)c2cc1OC | 27.7 | 13.5 | Activity [8]: Active
COc1cc2ncnc(Nc3cccc(F)c3)c2cc1OC | 0.4 | 0.2 | –
COc1cc2ncnc(Nc3ccc(C)c(Br)c3)c2cc1OC | 0.4 | 0.2 | –
COc1cc2ncnc(Oc3cccc(NC(=O)Nc4ccccc4)c3)c2cc1OC | 0.5 | 0.4 | –
COc1cc2ncnc(N(C)c3cccc(NC(=O)Nc4ccccc4)c3)c2cc1OC | 9.9 | 6 | –
Fc1ccc(Nc2ncnc3cc4c(cc23)OCO4)cc1Cl | 0.4 | 0.3 | –
COc1cc2ncnc(Oc3cccc(Br)c3)c2cc1OC | 0.7 | 0.7 | –
COc1cc2ncnc(Nc3ccc(C)c(C(F)(F)F)c3)c2cc1OC | 0.5 | 0.4 | –
COc1cc2ncnc(N(CCN(C)C)c3ccc(C)c(Br)c3)c2cc1OC | 20 | 9.9 | –
COc1cc2ncnc(Nc3ccc(Br)cc3F)c2cc1OC | 0.3 | 0.1 | –
COc1cc2ncnc(N(C)c3ccc(NC(=O)Nc4ccccc4)cc3)c2cc1OC | 0.6 | 0.4 | –

SMILES | ΔTm [1] [°C] | ΔTm [2] [°C] | further results
COc1cc2ncnc(N(C)c3cccc(NC(=O)NC4CCCCC4)c3)c2cc1OC | 9.7 | 5.7 | –
COc1cc2ncnc(Nc3ccc(C)c(F)c3)c2cc1OC | 0.5 | 0.2 | –
COc1cc2ncnc(Oc3ccc(NC(=O)Nc4ccccc4)cc3)c2cc1OC | 0.5 | 0.4 | –
COc1cc2ncnc(Nc3ccc(C)c(Cl)c3)c2cc1OC | 0.4 | 0.3 | –
COc1ccc(NC(=O)Nc2cccc(N(C)c3ncnc4cc(OC)c(OC)cc34)c2)cc1 | 11 | 6.8 | –
COc1cc2ncnc(Nc3ccc(C(F)(F)F)cc3)c2cc1OC | 0.5 | 0.1 | –
COc1cc2ncnc(Nc3cccc(C)c3)c2cc1OC | 0.3 | 0.3 | –
COc1cc2ncnc(N(Cc3ccccc3)c3ccc(C)c(Br)c3)c2cc1OC | 9.6 | 6.5 | –
CCCCNC(=O)Nc1cccc(N(C)c2ncnc3cc(OC)c(OC)cc23)c1 | 8.1 | 5.7 | –
COc1cc2ncnc(Nc3ccc(Br)cc3)c2cc1OC | 0.2 | 3.9 | –
COc1ccc(NC(=O)Nc2cccc(Oc3ncnc4cc(OC)c(OC)cc34)c2)cc1 | 0.3 | 0.2 | –
COc1cc2ncnc(Nc3cc(Br)ccc3Br)c2cc1OC | 0.5 | 0.4 | –
COc1cc2ncnc(Nc3cccc(Br)c3)c2cc1OC | 0.4 | 0.2 | IC50 [4]: 4.7 µM; Activity [5]: Active; inhibition [6]: inactive; IC50 [7]: > 10 µM; Activity [9]: Active; IC50 [11]: 10.1 µM
Fc1cc(Br)ccc1Nc1ncnc2cc3c(cc12)OCO3 | 0.5 | 0.3 | –
COc1cc2ncnc(Nc3cccc(C(F)(F)F)c3)c2cc1OC | 0.5 | 0.2 | –
